The text below walks through data of ChEMBL document CHEMBL1275303, “Synthesis and antimicrobial activity of 2-substituted [4-(1,3,4-oxadiazol-2-yl methyl)] phthalazin-1(2H)-one derivatives” (2010).

Assay [1] deals with Salmonella typhi. Briefly: Antimicrobial activity against Salmonella typhi at 50 ug/mL after 24 hrs by well plate method. It counts as functional, Salmonella enterica subsp. enterica serovar Typhi. The following applies: Salmonella enterica, read-out: IZ. In a few lines: (§1)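 Agar well diffusion in nutrient agar: about 1 cm³ of a 24 h broth culture placed in a sterile dish, molten agar at 45 °C poured over it and allowed to set. 6 mm holes cut with a sterile cork borer and filled with compound solution in DMSO. Incubated 24 h at 37 °C; inhibition zone diameter read in mm. Run in duplicate, standard deviation calculated.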

In assay [2] the test system is Chrysosporium keratinophilum. Briefly: Antimicrobial activity against Chrysosporium keratinophilum at 50 ug/mL after 72 hrs by well plate method. It counts as functional. The following applies: read-out: IZ. In a few lines:
(§2)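 Antifungal well-plate assay on Sabouraud dextrose agar using a 72 h old broth culture of the fungal strain. Wells were filled with compound dissolved in DMSO (100 or 50), and the zone of inhibition around each well was measured. […] served as reference.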

Assay [3] relates to Candida albicans. Briefly: Antimicrobial activity against Candida albicans at 100 ug/mL after 72 hrs by well plate method. The following applies: read-out: IZ. The assay is classed as functional. In a few lines:
as §2

The test system of assay [4] is Escherichia coli. Put plainly: Antimicrobial activity against Escherichia coli at 100 ug/mL after 24 hrs by well plate method. The following applies: read-out: IZ. It counts as functional. In short, it runs like this:
(§3)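 Agar well diffusion in nutrient agar. About 1 cm³ of a 24 h broth culture was placed in sterile dishes, and molten agar at 45 °C was poured over it and set. 6 mm wells were bored and filled with compound in DMSO (100 or 50). Plates were incubated 24 h at 37 °C, and the inhibition zone was read in mm. Duplicate runs, with standard deviation; amoxicillin as reference.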

Assay [5] concerns Bacillus subtilis. Put plainly: Antimicrobial activity against Bacillus subtilis at 100 ug/mL after 24 hrs by well plate method. The assay is classed as functional. The following applies: read-out: IZ. In a few lines:
as §3

The subject of assay [6] is Staphylococcus aureus. Briefly: Antimicrobial activity against Staphylococcus aureus at 50 ug/mL after 24 hrs by well plate method. It counts as functional. The following applies: read-out: IZ. In a few lines:
as §3

Assay [7] has as its system Nannizzia gypsea. Briefly: Antimicrobial activity against Microsporum gypseum at 50 ug/mL after 72 hrs by well plate method. It counts as functional. The following applies: read-out: IZ. In short, it runs like this: as §2
Assay [8] concerns Salmonella typhi. Put plainly: Antimicrobial activity against Salmonella typhi at 100 ug/mL after 24 hrs by well plate method. The following applies: Salmonella enterica, read-out: IZ. It counts as functional, Salmonella enterica subsp. enterica serovar Typhi. In short, it runs like this: as §1
Assay [9] deals with Chrysosporium keratinophilum. Put plainly: Antimicrobial activity against Chrysosporium keratinophilum at 100 ug/mL after 72 hrs by well plate method. The assay is classed as functional. The following applies: read-out: IZ. In a few lines: as §2
In assay [10] the test system is Candida albicans. Briefly: Antimicrobial activity against Candida albicans at 50 ug/mL after 72 hrs by well plate method. It counts as functional. The following applies: read-out: IZ. In short, it runs like this: as §2
The test system of assay [11] is Aspergillus flavus. Put plainly: Antimicrobial activity against Aspergillus flavus at 50 ug/mL after 72 hrs by well plate method. It counts as functional. The following applies: read-out: IZ.
Assay [12] relates to Escherichia coli. Briefly: Antimicrobial activity against Escherichia coli at 50 ug/mL after 24 hrs by well plate method. The following applies: read-out: IZ. It counts as functional. In short, it runs like this:
as §3

Assay [13] deals with Bacillus subtilis. Put plainly: Antimicrobial activity against Bacillus subtilis at 50 ug/mL after 24 hrs by well plate method. The assay is classed as functional. The following applies: read-out: IZ. In short, it runs like this:
as §3

Assay [14] has as its system Aspergillus flavus. Briefly: Antimicrobial activity against Aspergillus flavus at 100 ug/mL after 72 hrs by well plate method. It counts as functional. The following applies: read-out: IZ.
In assay [15] the test system is Staphylococcus aureus. Briefly: Antimicrobial activity against Staphylococcus aureus at 100 ug/mL after 24 hrs by well plate method. The assay is classed as functional. The following applies: read-out: IZ. In a few lines:
as §3

In assay [16] the test system is Nannizzia gypsea. Briefly: Antimicrobial activity against Microsporum gypseum at 100 ug/mL after 72 hrs by well plate method. It counts as functional. The following applies: read-out: IZ. In short, it runs like this: as §2

Consider `O=c1c2ccccc2c(Cc2nnc(-c3ccc(Cl)nc3)o2)nn1CCN1CCOCC1`, for which the zone of inhibition at 50 µg/mL was found to be 3.5 mm in the assay on Salmonella typhi [1]; 1.5 mm in [2]; 3.5 mm with Staphylococcus aureus [6]; 4 mm in the assay on Nannizzia gypsea [7]; 6.5 mm with Candida albicans [10]; 4.5 mm with Aspergillus flavus [11]. The zone of inhibition at 50 µg/mL was determined as 1.5 mm in the assay on Escherichia coli [12] and 4.5 mm with Bacillus subtilis [13]. The zone of inhibition at 100 µg/mL came out at 10.5 mm with Candida albicans [3]; 5.5 mm in the assay with Escherichia coli [4]; 9 mm in the assay on Bacillus subtilis [5]; 6.5 mm in the assay with Salmonella typhi [8]; 4.5 mm in assay [9]; 8 mm in the assay on Aspergillus flavus [14]. The zone of inhibition at 100 µg/mL in the assay with Staphylococcus aureus [15] was determined as 7 mm; in the assay with Nannizzia gypsea [16], 9.5 mm.
